Source: ChEMBL document CHEMBL4152256, “Structure-activity relationship of new antimalarial 1-aryl-3-susbtituted propanol derivatives: Synthesis, preliminary toxicity profiling, parasite life cycle stage studies, target exploration, and targeted delivery” (Eur J Med Chem, 2018)

Columns and labels:
[1] = Genotoxicity in Salmonella typhimurium TA1535 harboring pSK1002 assessed as umu gene induction at 0.008 mg/ml in presence of Sprague-Dawley rat liver S9 fraction after by SOS/umu assay relative to control; assay type: toxicity, organism-based; details: salmonella enterica subsp. enterica serovar typhimurium, read-out: FC
[2] = Genotoxicity in Salmonella typhimurium TA1535 harboring pSK1002 assessed as survival at 0.063 mg/ml in presence of Sprague-Dawley rat liver S9 fraction after by SOS/umu assay relative to control; assay type: toxicity, organism-based; details: salmonella enterica subsp. enterica serovar typhimurium, read-out: Survival
[3] = Genotoxicity in Salmonella typhimurium TA1535 harboring pSK1002 assessed as survival at 0.063 mg/ml in absence of Sprague-Dawley rat liver S9 fraction after by SOS/umu assay relative to control; assay type: toxicity, organism-based; details: salmonella enterica subsp. enterica serovar typhimurium, read-out: Survival
[4] = Genotoxicity in Salmonella typhimurium TA1535 harboring pSK1002 assessed as survival at 0.016 mg/ml in absence of Sprague-Dawley rat liver S9 fraction after by SOS/umu assay relative to control; assay type: toxicity, organism-based; details: salmonella enterica subsp. enterica serovar typhimurium, read-out: Survival
Plasmodium falciparum [5] = assay: Antiplasmodial activity against chloroquine-sensitive Plasmodium falciparum 3D7 by [3H]-hypoxanthine incorporation assay; assay type: functional, organism-based; details: Plasmodium falciparum, 3D7
Outline: (§1)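 Blood-stage P. falciparum 3D7 and FCR-3 were tested by a modified [3H]-hypoxanthine incorporation assay. Chloroquine was the reference in all runs.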

[6] = Genotoxicity in Salmonella typhimurium TA1535 harboring pSK1002 assessed as umu gene induction at 0.031 mg/ml in absence of Sprague-Dawley rat liver S9 fraction after by SOS/umu assay relative to control; assay type: toxicity, organism-based; details: salmonella enterica subsp. enterica serovar typhimurium, read-out: FC
[7] = Genotoxicity in Salmonella typhimurium TA1535 harboring pSK1002 assessed as umu gene induction at 0.125 mg/ml in absence of Sprague-Dawley rat liver S9 fraction after by SOS/umu assay relative to control; assay type: toxicity, organism-based; details: salmonella enterica subsp. enterica serovar typhimurium, read-out: FC
[8] = Genotoxicity in Salmonella typhimurium TA1535 harboring pSK1002 assessed as survival at 0.016 mg/ml in presence of Sprague-Dawley rat liver S9 fraction after by SOS/umu assay relative to control; assay type: toxicity, organism-based; details: salmonella enterica subsp. enterica serovar typhimurium, read-out: Survival
[9] = Genotoxicity in Salmonella typhimurium TA1535 harboring pSK1002 assessed as umu gene induction at 0.031 mg/ml in presence of Sprague-Dawley rat liver S9 fraction after by SOS/umu assay relative to control; assay type: toxicity, organism-based; details: salmonella enterica subsp. enterica serovar typhimurium, read-out: FC
[10] = Genotoxicity in Salmonella typhimurium TA1535 harboring pSK1002 assessed as umu gene induction at 0.016 mg/ml in absence of Sprague-Dawley rat liver S9 fraction after by SOS/umu assay relative to control; assay type: toxicity, organism-based; details: salmonella enterica subsp. enterica serovar typhimurium, read-out: FC
[11] = Genotoxicity in Salmonella typhimurium TA1535 harboring pSK1002 assessed as survival at 0.001 mg/ml in absence of Sprague-Dawley rat liver S9 fraction after by SOS/umu assay relative to control; assay type: toxicity, organism-based; details: salmonella enterica subsp. enterica serovar typhimurium, read-out: Survival
[12] = Genotoxicity in Salmonella typhimurium TA1535 harboring pSK1002 assessed as umu gene induction at 0.063 mg/ml in presence of Sprague-Dawley rat liver S9 fraction after by SOS/umu assay relative to control; assay type: toxicity, organism-based; details: salmonella enterica subsp. enterica serovar typhimurium, read-out: FC
[13] = Genotoxicity in Salmonella typhimurium TA1535 harboring pSK1002 assessed as survival at 0.008 mg/ml in presence of Sprague-Dawley rat liver S9 fraction after by SOS/umu assay relative to control; assay type: toxicity, organism-based; details: salmonella enterica subsp. enterica serovar typhimurium, read-out: Survival
[14] = Genotoxicity in Salmonella typhimurium TA1535 harboring pSK1002 assessed as umu gene induction at 0.004 mg/ml in absence of Sprague-Dawley rat liver S9 fraction after by SOS/umu assay relative to control; assay type: toxicity, organism-based; details: salmonella enterica subsp. enterica serovar typhimurium, read-out: FC
[15] = Genotoxicity in Salmonella typhimurium TA1535 harboring pSK1002 assessed as survival at 0.125 mg/ml in absence of Sprague-Dawley rat liver S9 fraction after by SOS/umu assay relative to control; assay type: toxicity, organism-based; details: salmonella enterica subsp. enterica serovar typhimurium, read-out: Survival
[16] = Genotoxicity in Salmonella typhimurium TA1535 harboring pSK1002 assessed as umu gene induction at 0.008 mg/ml in absence of Sprague-Dawley rat liver S9 fraction after by SOS/umu assay relative to control; assay type: toxicity, organism-based; details: salmonella enterica subsp. enterica serovar typhimurium, read-out: FC
[17] = Genotoxicity in Salmonella typhimurium TA1535 harboring pSK1002 assessed as umu gene induction at 0.016 mg/ml in presence of Sprague-Dawley rat liver S9 fraction after by SOS/umu assay relative to control; assay type: toxicity, organism-based; details: salmonella enterica subsp. enterica serovar typhimurium, read-out: FC
[18] = Genotoxicity in Salmonella typhimurium TA1535 harboring pSK1002 assessed as umu gene induction at 0.125 mg/ml in presence of Sprague-Dawley rat liver S9 fraction after by SOS/umu assay relative to control; assay type: toxicity, organism-based; details: salmonella enterica subsp. enterica serovar typhimurium, read-out: FC
[19] = Genotoxicity in Salmonella typhimurium TA1535 harboring pSK1002 assessed as umu gene induction at 0.063 mg/ml in absence of Sprague-Dawley rat liver S9 fraction after by SOS/umu assay relative to control; assay type: toxicity, organism-based; details: salmonella enterica subsp. enterica serovar typhimurium, read-out: FC
[20] = Genotoxicity in Salmonella typhimurium TA1535 harboring pSK1002 assessed as survival at 0.002 mg/ml in absence of Sprague-Dawley rat liver S9 fraction after by SOS/umu assay relative to control; assay type: toxicity, organism-based; details: salmonella enterica subsp. enterica serovar typhimurium, read-out: Survival
[21] = Genotoxicity in Salmonella typhimurium TA1535 harboring pSK1002 assessed as survival at 0.001 mg/ml in presence of Sprague-Dawley rat liver S9 fraction after by SOS/umu assay relative to control; assay type: toxicity, organism-based; details: salmonella enterica subsp. enterica serovar typhimurium, read-out: Survival
[22] = Cytotoxicity against human HepG2A16 cells by MTT assay; assay type: cell-based; details: HepG2A16 cells
Outline: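 MTT viability assay on HepG2-A16 cells, giving CC50 values.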

[23] = Selectivity index, ratio of CC50 for human HepG2A16 cells by MTT assay to IC50 for multidrug-resistant Plasmodium falciparum FCR-3; assay type: toxicity; details: HepG2A16 cells, read-out: Ratio CC50/IC50
Outline: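 HepG2-A16 human hepatoma cells were tested by MTT viability assay to give CC50. Blood-stage activity was measured against the multidrug-resistant P. falciparum FCR-3 strain by [3H]-hypoxanthine incorporation to give IC50. SI = CC50 HepG2 / FCR-3 IC50.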

[24] = Genotoxicity in Salmonella typhimurium TA1535 harboring pSK1002 assessed as umu gene induction at 0.002 mg/ml in presence of Sprague-Dawley rat liver S9 fraction after by SOS/umu assay relative to control; assay type: toxicity, organism-based; details: salmonella enterica subsp. enterica serovar typhimurium, read-out: FC
[25] = Genotoxicity in Salmonella typhimurium TA1535 harboring pSK1002 assessed as umu gene induction at 0.002 mg/ml in absence of Sprague-Dawley rat liver S9 fraction after by SOS/umu assay relative to control; assay type: toxicity, organism-based; details: salmonella enterica subsp. enterica serovar typhimurium, read-out: FC
[26] = Genotoxicity in Salmonella typhimurium TA1535 harboring pSK1002 assessed as umu gene induction at 0.001 mg/ml in absence of Sprague-Dawley rat liver S9 fraction after by SOS/umu assay relative to control; assay type: toxicity, organism-based; details: salmonella enterica subsp. enterica serovar typhimurium, read-out: FC
[27] = Genotoxicity in Salmonella typhimurium TA1535 harboring pSK1002 assessed as survival at 0.002 mg/ml in presence of Sprague-Dawley rat liver S9 fraction after by SOS/umu assay relative to control; assay type: toxicity, organism-based; details: salmonella enterica subsp. enterica serovar typhimurium, read-out: Survival
[28] = Genotoxicity in Salmonella typhimurium TA1535 harboring pSK1002 assessed as umu gene induction at 0.001 mg/ml in presence of Sprague-Dawley rat liver S9 fraction after by SOS/umu assay relative to control; assay type: toxicity, organism-based; details: salmonella enterica subsp. enterica serovar typhimurium, read-out: FC
Plasmodium falciparum [29] = assay: Antiplasmodial activity against multidrug-resistant Plasmodium falciparum FCR-3 by [3H]-hypoxanthine incorporation assay; assay type: functional, organism-based, FCR-3/Gambia; details: Plasmodium falciparum, FCR-3/Gambia; outline: as §1
[30] = Genotoxicity in Salmonella typhimurium TA1535 harboring pSK1002 assessed as survival at 0.125 mg/ml in presence of Sprague-Dawley rat liver S9 fraction after by SOS/umu assay relative to control; assay type: toxicity, organism-based; details: salmonella enterica subsp. enterica serovar typhimurium, read-out: Survival
[31] = Genotoxicity in Salmonella typhimurium TA1535 harboring pSK1002 assessed as umu gene induction at 0.004 mg/ml in presence of Sprague-Dawley rat liver S9 fraction after by SOS/umu assay relative to control; assay type: toxicity, organism-based; details: salmonella enterica subsp. enterica serovar typhimurium, read-out: FC
[32] = Genotoxicity in Salmonella typhimurium TA1535 harboring pSK1002 assessed as survival at 0.008 mg/ml in absence of Sprague-Dawley rat liver S9 fraction after by SOS/umu assay relative to control; assay type: toxicity, organism-based; details: salmonella enterica subsp. enterica serovar typhimurium, read-out: Survival
[33] = Genotoxicity in Salmonella typhimurium TA1535 harboring pSK1002 assessed as survival at 0.004 mg/ml in absence of Sprague-Dawley rat liver S9 fraction after by SOS/umu assay relative to control; assay type: toxicity, organism-based; details: salmonella enterica subsp. enterica serovar typhimurium, read-out: Survival
[34] = Genotoxicity in Salmonella typhimurium TA1535 harboring pSK1002 assessed as survival at 0.031 mg/ml in absence of Sprague-Dawley rat liver S9 fraction after by SOS/umu assay relative to control; assay type: toxicity, organism-based; details: salmonella enterica subsp. enterica serovar typhimurium, read-out: Survival
[35] = Genotoxicity in Salmonella typhimurium TA1535 harboring pSK1002 assessed as survival at 0.004 mg/ml in presence of Sprague-Dawley rat liver S9 fraction after by SOS/umu assay relative to control; assay type: toxicity, organism-based; details: salmonella enterica subsp. enterica serovar typhimurium, read-out: Survival
[36] = Genotoxicity in Salmonella typhimurium TA1535 harboring pSK1002 assessed as survival at 0.031 mg/ml in presence of Sprague-Dawley rat liver S9 fraction after by SOS/umu assay relative to control; assay type: toxicity, organism-based; details: salmonella enterica subsp. enterica serovar typhimurium, read-out: Survival
[37] = Solubility of the compound in DSPC:cholesterol:DSPE-PEG2000-Mal:DOPE-Rho lipid mixture at 250 uM; assay type: physicochemical
Outline: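 Compound added at 250 µM drug to the initial liposome lipid mixture (10 mM total lipid); precipitation and UV-visible absorbance above 300 nm assessed after encapsulation, removal of unencapsulated material and extraction with 1% w/v SDS in RPMI-A.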

## O=[N+]([O-])c1ccc(N2CCN(CCC(O)c3ccc(F)c4ccccc34)CC2)cc1 (stereo unspecified)
[1]
  fold induction at 0.008 mg/ml: 0.6
[2]
  viability at 0.063 mg/ml: 118%
[3]
  viability at 0.063 mg/ml: 124%
[4]
  viability at 0.016 mg/ml: 83.8%
Plasmodium falciparum [5]
  IC50: 4.74 µM
[6]
  fold induction at 0.031 mg/ml: 0.8
[7]
  fold induction at 0.125 mg/ml: 0.6
[8]
  viability at 0.016 mg/ml: 117%
[9]
  fold induction at 0.031 mg/ml: 0.5
[10]
  fold induction at 0.016 mg/ml: 1.1
[11]
  viability at 0.001 mg/ml: 88%
[12]
  fold induction at 0.063 mg/ml: 0.5
[13]
  viability at 0.008 mg/ml: 118%
[14]
  fold induction at 0.004 mg/ml: 1.2
[15]
  viability at 0.125 mg/ml: 145%
[16]
  fold induction at 0.008 mg/ml: 1.3
[17]
  fold induction at 0.016 mg/ml: 0.5
[18]
  fold induction at 0.125 mg/ml: 0.5
[19]
  fold induction at 0.063 mg/ml: 0.7
[20]
  viability at 0.002 mg/ml: 87%
[21]
  viability at 0.001 mg/ml: 110%
[22]
  CC50: 12.5 µM
[23]
  selectivity ratio: 7
[24]
  fold induction at 0.002 mg/ml: 0.9
[25]
  fold induction at 0.002 mg/ml: 0.8
[26]
  fold induction at 0.001 mg/ml: 0.5
[27]
  viability at 0.002 mg/ml: 107%
[28]
  fold induction at 0.001 mg/ml: 0.8
Plasmodium falciparum [29]
  IC50: 1.71 µM
[30]
  viability at 0.125 mg/ml: 128%
[31]
  fold induction at 0.004 mg/ml: 0.9
[32]
  viability at 0.008 mg/ml: 84.2%
[33]
  viability at 0.004 mg/ml: 84.9%
[34]
  viability at 0.031 mg/ml: 105%
[35]
  viability at 0.004 mg/ml: 109%
[36]
  viability at 0.031 mg/ml: 122%

## COC(=O)c1ccc(C(O)CCN2CCN(C(c3ccccc3)c3ccccc3)CC2)cc1 (stereo unspecified)
Plasmodium falciparum [5]
  IC50: 1.69 µM
[37]
  solubility: Insoluble
[22]
  CC50: 84 µM
[23]
  selectivity ratio: 58
Plasmodium falciparum [29]
  IC50: 1.46 µM
